pIC50: −log10 of the molar value. One block for each compound: values may come before it. Activity calls are given as the source filed them. The rule behind the calls is not given here.
How the values were obtained:
MDA-MB-435 [1] = experiment: Antiproliferative activity against human MDA-MB-435 cells at 25 ug/ml after 96 hrs by CellTiter 96 AQueous one solution cell proliferation assay
MDA-MB-231 [2] = experiment: Antiproliferative activity against human MDA-MB-231 cells at 25 ug/ml after 96 hrs by CellTiter 96 AQueous one solution cell proliferation assay
MDA-MB-435 [3] = experiment: Antiproliferative activity against human MDA-MB-435 cells after 96 hrs by CellTiter 96 AQueous one solution cell proliferation assay; assay type: functional, cell-based; conditions: MDA-MB-435, 96 h
Method in brief: (§1)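 Cells kept in RPMI 1640 with 10% FBS, penicillin (100 units/mL) and streptomycin (100 μg/mL) at 37 °C, 5% CO₂. Log-phase cells were trypsinized and seeded at 5000 per well, then left overnight. DMSO solutions were serially diluted and added at 25, 5.0, 1.0, 0.2 and 0.04 μg/mL for 96 h at 37 °C. Viability was read by absorbance as percent viable cells versus solvent control.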

MDA-MB-231 [4] = experiment: Antiproliferative activity against human MDA-MB-231 cells after 96 hrs by CellTiter 96 AQueous one solution cell proliferation assay; assay type: functional, cell-based; conditions: MDA-MB-231, 96 h
Method in brief: as §1

MDA-MB-435 [5] = experiment: Antiproliferative activity against human MDA-MB-435 cells assessed as viable cells at 1 ng/ml after 96 hrs by CellTiter 96 AQueous one solution cell proliferation assay relative to control; assay type: functional; conditions: MDA-MB-435, 96 h, read-out: Activity
MDA-MB-435 [6] = experiment: Antiproliferative activity against human MDA-MB-435 cells at 0.04 to 25 ug/ml after 96 hrs by CellTiter 96 AQueous one solution cell proliferation assay
MDA-MB-231 [7] = experiment: Antiproliferative activity against human MDA-MB-231 cells at 0.04 to 25 ug/ml after 96 hrs by CellTiter 96 AQueous one solution cell proliferation assay

SMILES: CCCCC(Cl)CCCC[C@H](C)[C@@H](O[C@@H]1OC[C@@H](O)[C@@H](O)[C@H]1O)c1cc(O)c([C@@H](CCCC)CCCC[C@H](C)[C@@H](OC(C)=O)c2cc(O)cc(O)c2)c(O)c1 (stereo partly drawn)
- Activity (MDA-MB-435 [1]): inactive
- Activity (MDA-MB-231 [2]): inactive

- pIC50 (MDA-MB-435 [3]): 6.22
- pIC50 (MDA-MB-231 [4]): 6.10
SMILES: CCCC[C@H]1CCCC[C@H](C)[C@@H](OC(C)=O)c2cc(O)c(c(O)c2)[C@@H](CCCC)CCCC[C@H](C)[C@@H](O[C@@H]2OC[C@@H](O)[C@@H](O)[C@H]2O)c2cc(O)c1c(O)c2

SMILES: CC[C@]1(O)C[C@@H]2CN(CCc3c([nH]c4ccccc34)[C@@](C(=O)OC)(c3cc4c(cc3OC)N(C)[C@H]3[C@@](O)(C(=O)OC)[C@H](OC(C)=O)[C@]5(CC)C=CCN6CC[C@]43[C@@H]65)C2)C1 [VINBLASTINE]
- viability at 0.001 µg/mL (MDA-MB-435 [5]): 49%

- pIC50 (MDA-MB-435 [3]): 5.89
- pIC50 (MDA-MB-231 [4]): 5.92
SMILES: CCCC[C@H]1CCCC[C@H](C)Cc2cc(O)c(c(O)c2)[C@@H](CCCC)CCCC[C@H](C)[C@@H](O[C@@H]2OC[C@@H](O)[C@@H](O)[C@H]2O)c2cc(O)c1c(O)c2

SMILES: CCCC[C@H]1CCCC[C@H](C)[C@@H](O)c2cc(O)c(c(O)c2)[C@@H](CCCC)CCCC[C@H](C)[C@@H](O[C@@H]2OC[C@@H](O)[C@@H](O)[C@H]2O)c2cc(O)c1c(O)c2
- Activity (MDA-MB-435 [6]): Active
- Activity (MDA-MB-231 [7]): Active

SMILES: CCCC[C@H]1CCCC[C@H](C)[C@@H](OC(C)=O)c2cc(O)c(c(O)c2)[C@@H](CCCC)CCCC[C@H](C)[C@@H](OC(C)=O)c2cc(O)c1c(O)c2
- Activity (MDA-MB-435 [6]): Active
- Activity (MDA-MB-231 [7]): Active

SMILES: CCCC[C@H]1CCCC[C@H](C)[C@@H](O[C@@H]2OC[C@@H](O)[C@@H](O)[C@H]2O)c2cc(O)c(c(O)c2)[C@@H](CCCC)CCCC[C@H](C)[C@@H](O[C@@H]2OC[C@@H](O)[C@@H](O)[C@H]2O)c2cc(O)c1c(O)c2
- Activity (MDA-MB-435 [6]): Active
- Activity (MDA-MB-231 [7]): Active

Reference: ChEMBL document CHEMBL4138280, “Ribocyclophanes A-E, Glycosylated Cyclophanes with Antiproliferative Activity from Two Cultured Terrestrial Cyanobacteria” (J Nat Prod, 2018)
